Results: article PMC10928719 (ACS Infectious Diseases, 2024)
Like-named read-outs stand apart in the source and are kept apart here.

Legend:
[1] = test system: HIV-1 vector with IN mutant N155H; assay: Single-round infection assay, IN mutant N155H; assay type: cell-based; conditions: Human immunodeficiency virus 1, read-out: EC50 N155H
Summary of the method: (§1)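 293 cells were co-transfected by calcium phosphate with pNLNgoMIVR–ΔLUC (16 μg; WT or IN mutant) plus pHCMV-g (4 μg) and washed ~6 h later. Supernatant was harvested 48 h later, clarified, filtered and diluted. HOS cells (4000/well) were pretreated 3 h at 37 °C with test compound (11 dilutions, 5 μM–0.0001 μM), then infected for 48 h. Luciferase was read and EC50 fitted by nonlinear regression.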

[2] = test system: HIV-1 vector with wild-type (WT) IN; assay: Single-round infection assay, viral construct with WT IN; assay type: cell-based; conditions: read-out: EC50 WT, single-round HIV-1 vector, HOS cells
Summary of the method: as §1

[3] = test system: HIV-1 vector with IN mutant G140S/Q148H; assay: Single-round infection assay, IN mutant G140S/Q148H; assay type: cell-based; conditions: Human immunodeficiency virus 1, read-out: EC50 G140S/Q148H
Summary of the method: as §1

[4] = test system: HIV-1 vector with IN mutant S230N; assay: Single-round infection assay, IN mutant S230N; assay type: cell-based; conditions: read-out: EC50 S230N, single-round HIV-1 vector
Summary of the method: as §1

[5] = test system: HIV-1 vector with IN mutant R263K; assay: Single-round infection assay, IN mutant R263K; assay type: cell-based; conditions: read-out: EC50 R263K, single-round HIV-1 vector
Summary of the method: as §1

[6] = test system: HIV-1 vector with IN mutant E138K/G140S/Q148H; assay: Single-round infection assay, IN mutant E138K/G140S/Q148H; assay type: cell-based; conditions: Human immunodeficiency virus 1, read-out: EC50 E138K/G140S/Q148H
Summary of the method: (§2)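 Vector carrying the mutant IN was made by calcium phosphate co-transfection of 293 cells with pNLNgoMIVR–ΔLUC (16 μg) and pHCMV-g (4 μg); supernatant was collected 48 h after washing. HOS cells were exposed 3 h at 37 °C to test compound (11 dilutions, 5 μM–0.0001 μM), then infected for 48 h. Luciferase luminescence gave EC50 by nonlinear regression; n = 4 independent experiments, each in triplicate.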

[7] = test system: HIV-1 vector with IN mutant E138K/G140A/Q148K; assay: Single-round infection assay, IN mutant E138K/G140A/Q148K; assay type: cell-based; conditions: Human immunodeficiency virus 1, read-out: EC50 E138K/G140A/Q148K
Summary of the method: as §2

[8] = test system: HIV-1 vector with IN mutant E138A/G140S/Q148H; assay: Single-round infection assay, IN mutant E138A/G140S/Q148H; assay type: cell-based; conditions: Human immunodeficiency virus 1, read-out: EC50 E138A/G140S/Q148H
Summary of the method: as §2

[9] = molecular target: Sso7d IN (HIV-1 integrase) (UniProt P12497+P39476); assay: In vitro IN strand transfer assay; assay type: biochemical
[10] = test system: HIV-1 vector with IN mutant E138K/G140C/Q148R; assay: Single-round infection assay, IN mutant E138K/G140C/Q148R; assay type: cell-based; conditions: Human immunodeficiency virus 1, read-out: EC50 E138K/G140C/Q148R
Summary of the method: as §2

[11] = test system: HIV-1 vector with wild-type (WT) IN; conditions: read-out: EC50 WT, single-round HIV-1 vector, previously reported ref 46; cited from earlier work
[12] = test system: HIV-1 vector with IN mutant L74M/G140C/Q148R; assay: Single-round infection assay, IN mutant L74M/G140C/Q148R; assay type: cell-based; conditions: Human immunodeficiency virus 1, read-out: EC50 L74M/G140C/Q148R
Summary of the method: as §2

[13] = test system: HIV-1 vector with IN mutant G140A/Q148K; assay: Single-round infection assay, IN mutant G140A/Q148K; assay type: cell-based; conditions: Human immunodeficiency virus 1, read-out: EC50 G140A/Q148K
Summary of the method: as §2

[14] = test system: HIV-1 vector with IN mutant G140S/Q148R; assay: Single-round infection assay, IN mutant G140S/Q148R; assay type: cell-based; conditions: Human immunodeficiency virus 1, read-out: EC50 G140S/Q148R
Summary of the method: as §2

[15] = test system: HIV-1 vector with IN mutant G118R; assay: Single-round infection assay, IN mutant G118R; assay type: cell-based; conditions: for resistance / loss of potency against G118R mutant: our single-round infection assays
Summary of the method: as §1

[16] = test system: HIV-1 vector with IN mutant T97A/G140S/Q148H; assay: Single-round infection assay, IN mutant T97A/G140S/Q148H; assay type: cell-based; conditions: Human immunodeficiency virus 1, read-out: EC50 T97A/G140S/Q148H
Summary of the method: as §2

[17] = test system: HIV-1 vector with IN mutant E138K/Q148K; assay: Single-round infection assay, IN mutant E138K/Q148K; assay type: cell-based; conditions: Human immunodeficiency virus 1, read-out: EC50 E138K/Q148K
Summary of the method: as §2

[18] = test system: HIV-1 vector with IN mutant R263K; conditions: single-round infection assays; cited from earlier work
[19] = test system: HIV-1 vector with IN mutant G140S/Q148H; conditions: single-round infection assays; cited from earlier work
[20] = test system: HIV-1 vector with IN mutant G118R; conditions: single-round infection assays; cited from earlier work
[21] = test system: human osteosarcoma (HOS) cells; assay: Cellular cytotoxicity; assay type: cell-based; conditions: 50% reduction in the level of ATP in HOS cells, 48 h
Summary of the method: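 HOS cells grown in DMEM with 5% FBS, 5% newborn calf serum and penicillin/streptomycin, then seeded at 4000 cells/well the day before the assay. Test compound was added over 250 μM to 0.05 μM and cells were held at 37 °C for 48 h. ATP luminescence reagent was read after 20 min at room temperature. CC50 came from a nonlinear regression fit.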

Structure (SMILES)	EC50 [1] [nM]	EC50 [3] [nM]	EC50 [11] [nM]	resistance / loss of potency against G118R mutant [15] [×]	other results
CC(C)CCCC(C)CCN1CCn2cc(C(=O)NCc3ccc(F)cc3F)c(=O)c(O)c2C1=O (centres unmarked) [7m]	25.6 ± 4.2	109 ± 20.5	–	–	EC50 [2]: 21.4 ± 2.5 nM; EC50 [4]: 41.8 ± 4.2 nM
O=C(NCc1ccc(F)cc1F)c1cn2c(c(O)c1=O)C(=O)NCC2 [7a]	–	> 5000	–	–	EC50 [5]: 148 ± 36.5 nM
C[C@H]1CO[C@@H]2Cn3cc(C(=O)NCc4ccc(F)cc4F)c(=O)c(O)c3C(=O)N12 [CAB, cabotegravir]	–	–	1.8 ± 0.5	17	EC50 [6]: 93 ± 6.1 nM; EC50 [7]: 610 ± 8.6 nM; EC50 [8]: 70.2 ± 9 nM; IC50 [9]: 381 nM; EC50 [10]: 134.2 ± 0.3 nM; EC50 [12]: 220 ± 41.2 nM; EC50 [13]: 393 ± 51.1 nM; EC50 [14]: 415 ± 14.5 nM; EC50 [16]: 43.7 ± 4.2 nM; EC50 [17]: 772 ± 72.2 nM
O=C(NCc1c(F)cc(F)cc1F)c1cn2c(c(O)c1=O)C(=O)N1[C@H]3CC[C@H](C3)O[C@@H]1C2 [BIC, bictegravir]	–	–	2.4 ± 0.4	4	–
COC(Cn1ccn2cc(C(=O)NCc3ccc(F)cc3F)c(=O)c(O)c2c1=O)OC [6l]	27.7 ± 2.7	1150 ± 114	–	–	–
COCC(C)n1ccn2cc(C(=O)NCc3ccc(F)cc3F)c(=O)c(O)c2c1=O (centres unmarked) [6k]	5 ± 0.7	34.1 ± 5.4	–	–	–
C[C@@H]1CCO[C@H]2Cn3cc(C(=O)NCc4ccc(F)cc4F)c(=O)c(O)c3C(=O)N12 [DTG, dolutegravir]	–	–	2.6 ± 0.3	9	reduction in susceptibility relative to WT, R263K [18]: 2 fold; reduction in susceptibility relative to WT, G140S/Q148H [19]: 2 fold; reduction in susceptibility relative to WT, G118R [20]: > 5 fold
O=C(NCc1ccc(F)cc1F)c1cn2cc[nH]c(=O)c2c(O)c1=O [6a]	457 ± 21	> 5000	–	–	CC50 [21]: 150000 ± 19900 nM
COC(CN1CCn2cc(C(=O)NCc3ccc(F)cc3F)c(=O)c(O)c2C1=O)OC [7l]	6.3 ± 0.7	394 ± 39	–	–	EC50 ([15]; read-out: EC50 G118R, single-round HIV-1 vector, IN G118R): 36.4 ± 1.3 nM
CC(C)=CCC/C(C)=C/Cn1ccn2cc(C(=O)NCc3ccc(F)cc3F)c(=O)c(O)c2c1=O [6m]	81.6 ± 7.6	365 ± 43.3	–	–	EC50 [2]: 38.9 ± 6.7 nM
